Measured values: ChEMBL document CHEMBL1828601, “Small molecule peptidomimetic inhibitors of importin α/β mediated nuclear transport” (Bioorg Med Chem, 2010)
Active and inactive are the calls of the source. No rule for the calls is given here.

What was measured:
[1] = test system: FGM; assay: Inhibition of importin alpha/beta-mediated nuclear transportation of Alexa555-GST-M9 in human FGM cell nucleus at 500 uM after 30 mins by fluorescence microscopy; assay type: cell-based
Outline: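 Transportin-dependent import measured the same way in permeabilized FGM cells, with 0.5 μM Alexa555-GST-M9 cargo in place of BSA-NLS. Conditions: 3 mg/ml HeLa cytosol, ATP-regenerating system, 0.2 mM GTP, 1% DMSO, 30 min at 30°C. Positive control was 1 mg/ml WGA. Nuclear cargo fluorescence quantified per nucleus by automated imaging.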

[2] = test system: FGM; assay: Inhibition of importin alpha/beta-mediated nuclear transportation of Alexa555-BSA-NLS in human FGM cell nucleus at 500 uM after 30 mins by fluorescence microscopy; assay type: cell-based

Row | SMILES | inhibition [1] | inhibition [2]
1 | N[C@@H](CO)C(=O)N1C[C@@H](C(=O)NCCc2c[nH]cn2)[C@H](C(=O)NCCc2c[nH]c3ccccc23)C1 | inactive | inactive
2 | CSCC[C@H](N)C(=O)N1C[C@@H](C(=O)NCCCCN)[C@H](C(=O)NCCc2ccc3ccccc3c2)C1 | inactive | inactive
3 | N[C@@H](Cc1ccc2ccccc2c1)C(=O)Nc1ccc(C(=O)N[C@@H](CCc2ccccc2)C(=O)O)cc1OCc1ccc(Cl)cc1 | inactive | inactive
4 | NCCCC[C@H](N)C(=O)Nc1ccc(C(=O)N[C@@H](CCc2ccccc2)C(=O)O)cc1OCc1ccc(Cl)cc1 | inactive | inactive
5 | CC[C@@H](C)[C@H](N)C(=O)Nc1ccc(C(=O)N[C@@H](CCc2ccccc2)C(=O)O)cc1OCc1ccc(Cl)cc1 | Active | Active
6 | COc1ccc(C[C@H](N)C(=O)N2C[C@@H](C(=O)NCCc3c[nH]cn3)[C@H](C(=O)NCCc3c[nH]c4ccccc34)C2)cc1 | Active | Active
7 | CC[C@H](N)C(=O)Nc1ccc(C(=O)N[C@H](C(=O)O)[C@@H](C)CC)cc1OCc1c[nH]cn1 | inactive | inactive
8 | N[C@@H](CCc1ccc(O)cc1)C(=O)N1C[C@@H](C(=O)NCCc2c[nH]cn2)[C@H](C(=O)NCCc2c[nH]c3ccccc23)C1 | inactive | inactive
9 | NCCCCNC(=O)[C@@H]1CN(C(=O)[C@@H](N)Cc2ccc3ccccc3c2)C[C@H]1C(=O)NCCc1ccc2ccccc2c1 | inactive | inactive
10 | CC[C@H](C)[C@H](NC(=O)c1ccc(NC(=O)[C@@H](N)Cc2ccc3ccccc3c2)c(OCc2c[nH]cn2)c1)C(=O)O | Active | Active
11 | CC[C@@H](C)[C@H](NC(=O)c1ccc(NC(=O)[C@@H](N)CCCCN)c(OCc2c[nH]cn2)c1)C(=O)O | inactive | inactive
12 | COc1ccc(C[C@H](N)C(=O)Nc2ccc(C(=O)N[C@@H](CCc3ccccc3)C(=O)O)cc2OCc2ccc(Cl)cc2)cc1 | inactive | inactive
13 | N[C@@H](CCc1ccc(Cl)cc1)C(=O)N1C[C@@H](C(=O)NCCc2c[nH]cn2)[C@H](C(=O)NCCc2c[nH]c3ccccc23)C1 | inactive | inactive
14 | NCCCCNC(=O)[C@@H]1CN(C(=O)[C@@H](N)CCc2ccccc2)C[C@H]1C(=O)NCCc1ccc2ccccc2c1 | inactive | inactive
15 | C[C@@H](O)[C@H](N)C(=O)Nc1ccc(C(=O)N[C@@H](CCc2ccccc2)C(=O)O)cc1OCc1ccc(Cl)cc1 | inactive | inactive
16 | CC[C@@H](C)[C@H](N)C(=O)Nc1ccc(C(=O)N[C@H](C(=O)O)[C@@H](C)CC)cc1OCc1c[nH]cn1 | inactive | inactive
17 | CC[C@H](C)[C@H](NC(=O)c1ccc(NC(=O)[C@@H](N)C(C)C)c(OCc2c[nH]cn2)c1)C(=O)O | inactive | inactive
18 | COc1ccc(C[C@H](N)C(=O)N2C[C@@H](C(=O)NCCCCN)[C@H](C(=O)NCCc3ccc4ccccc4c3)C2)cc1 | inactive | inactive
19 | CC[C@H](C)[C@H](NC(=O)c1ccc(NC(=O)[C@@H](N)CC(N)=O)c(OCc2c[nH]cn2)c1)C(=O)O | inactive | inactive
20 | CC[C@@H](C)[C@H](NC(=O)c1ccc(NC(=O)[C@@H](N)CC(=O)O)c(OCc2c[nH]cn2)c1)C(=O)O | inactive | inactive

Row | SMILES | inhibition [1] | inhibition [2]
21 | C[C@@H](O)[C@H](N)C(=O)N1C[C@@H](C(=O)NCCCCN)[C@H](C(=O)NCCc2ccc3ccccc3c2)C1 | inactive | inactive
22 | CC[C@@H](C)[C@H](NC(=O)c1ccc(NC(=O)[C@@H](N)CO)c(OCc2c[nH]cn2)c1)C(=O)O | Active | Active
23 | NCCCCNC(=O)[C@@H]1CN(C(=O)[C@@H](N)Cc2ccc(Cl)cc2)C[C@H]1C(=O)NCCc1ccc2ccccc2c1 | inactive | inactive
24 | N[C@@H](Cc1c[nH]c2ccccc12)C(=O)N1C[C@@H](C(=O)NCCc2c[nH]cn2)[C@H](C(=O)NCCc2c[nH]c3ccccc23)C1 | Active | Active
25 | CC[C@H](N)C(=O)Nc1ccc(C(=O)N[C@@H](CCc2ccccc2)C(=O)O)cc1OCc1ccc(Cl)cc1 | Active | Active
26 | N[C@@H](CCc1ccccc1)C(=O)N1C[C@@H](C(=O)NCCc2c[nH]cn2)[C@H](C(=O)NCCc2c[nH]c3ccccc23)C1 | Active | Active
27 | CC[C@H](C)[C@H](NC(=O)c1ccc(NC(=O)[C@@H](N)Cc2c[nH]c3ccccc23)c(OCc2c[nH]cn2)c1)C(=O)O | inactive | inactive
28 | NCCCCNC(=O)[C@@H]1CN(C(=O)[C@@H](N)CCc2ccc(Cl)cc2)C[C@H]1C(=O)NCCc1ccc2ccccc2c1 | inactive | inactive
29 | NCCCCNC(=O)[C@@H]1CN(C(=O)[C@@H](N)CC(=O)O)C[C@H]1C(=O)NCCc1ccc2ccccc2c1 | inactive | inactive
30 | CC[C@H](C)[C@H](NC(=O)c1ccc(NC(=O)[C@H](C)N)c(OCc2c[nH]cn2)c1)C(=O)O | inactive | inactive
31 | CC[C@H](C)[C@H](NC(=O)c1ccc(NC(=O)[C@@H](N)Cc2ccc(O)cc2)c(OCc2c[nH]cn2)c1)C(=O)O | inactive | inactive
32 | N[C@@H](Cc1cnc[nH]1)C(=O)N1C[C@@H](C(=O)NCCc2c[nH]cn2)[C@H](C(=O)NCCc2c[nH]c3ccccc23)C1 | inactive | inactive
33 | CC(C)C[C@H](N)C(=O)Nc1ccc(C(=O)N[C@@H](CCc2ccccc2)C(=O)O)cc1OCc1ccc(Cl)cc1 | Active | Active
34 | N[C@@H](Cc1ccccc1)C(=O)N1C[C@@H](C(=O)NCCc2c[nH]cn2)[C@H](C(=O)NCCc2c[nH]c3ccccc23)C1 | Active | Active
35 | N[C@@H](CC(=O)O)C(=O)Nc1ccc(C(=O)N[C@@H](CCc2ccccc2)C(=O)O)cc1OCc1ccc(Cl)cc1 | Active | Active
36 | CC[C@H](C)[C@H](NC(=O)c1ccc(NC(=O)[C@@H](N)Cc2ccccc2)c(OCc2c[nH]cn2)c1)C(=O)O | inactive | inactive
37 | CC(C)[C@H](N)C(=O)N1C[C@@H](C(=O)NCCCCN)[C@H](C(=O)NCCc2ccc3ccccc3c2)C1 | inactive | inactive
38 | C[C@H](N)C(=O)N1C[C@@H](C(=O)NCCCCN)[C@H](C(=O)NCCc2ccc3ccccc3c2)C1 | inactive | inactive
39 | CC[C@@H](C)[C@H](NC(=O)c1ccc(NC(=O)[C@@H](N)Cc2c[nH]cn2)c(OCc2c[nH]cn2)c1)C(=O)O | Active | Active
40 | N[C@@H](Cc1ccc(Cl)cc1)C(=O)Nc1ccc(C(=O)N[C@@H](CCc2ccccc2)C(=O)O)cc1OCc1ccc(Cl)cc1 | inactive | inactive
